Assay results of several laboratories.
CYP2C9: Cytochrome P450 2C9 (CYP2C9, Homo sapiens, UniProt P11712)
CYP2C8: Cytochrome P450 2C8 (CYP2C8, Homo sapiens, UniProt P10632)

Cc1cccc(-c2nnc(N[C@@H](Cc3ccc(C#N)cc3)C(=O)N3CCc4ccccc43)o2)c1 — half-life (metabolic stability; rat, liver microsomes; 10 µM, pH 7.4): 18 min
CN(C)C(=O)c1cc2cnc(Nc3ccc(-c4ccc5c(=O)cc(N6CCOCC6)oc5c4)cc3)nc2n1C1CCCC1.Cl — AUC (BALB/c mouse, plasma; oral, 20 mg/kg): 7810 ng·h/mL
COc1cc(Cn2nc(-c3ccc(CO)o3)c3ccccc32)ccn1 — half-life (metabolic stability; rat, liver microsomes; 1 µM, pH 7.4): 7 min
CC(=O)O[C@H]1[C@H](O[C@H]2CC[C@]34C[C@]35CC[C@]3(C)[C@@H]([C@@]6(C)CC[C@@H](C(C)(C)O)O6)[C@@H](O)C[C@@]3(C)[C@@H]5C[C@H](O[C@@H]3O[C@H](CO)[C@@H](O)[C@H](O)[C@H]3O)[C@H]4C2(C)C)OC[C@@H](OC(C)=O)[C@@H]1O — IC50 (CYP2C9; enzyme activity, inhibitor; human, liver microsomes): 116 µM
CSc1ccccc1C(=O)NCCn1cc(C(=O)NCc2cccc(C)n2)c(=O)c2cc3c(cc21)OC(F)(F)O3 — IC50 (CYP2C8; enzyme activity, inhibitor; human, liver microsomes; 20 min, without NADPH, with preincubation): > 100 µM
N#Cc1ccc(C[C@@H](Nc2c(Nc3ccc(F)cc3)c(=O)c2=O)C(=O)N2CCc3ccccc32)cc1 — half-life (metabolic stability; rat, liver microsomes; 10 µM, pH 7.4): 15 min
C=C(F)C(=O)N1CCN(c2nc(OC[C@@H]3CCCN3C)nc3c2CCN(c2cccc4cccc(Cl)c24)C3)C[C@@H]1CC#N — half-life (chemical stability, HPLC; glutathione solution; 5 µM, pH 7.4): 520 min
CC(C)(O)[C@@H]1CC[C@](C)([C@H]2[C@@H](O)C[C@@]3(C)[C@@H]4C[C@H](O[C@@H]5O[C@H](CO)[C@@H](O)[C@H](O)[C@H]5O)[C@H]5C(C)(C)[C@@H](O[C@@H]6OC[C@@H](O)[C@H](O)[C@H]6O)CC[C@@]56C[C@@]46CC[C@]23C)O1 — IC50 (CYP2C9; enzyme activity, inhibitor; human, liver microsomes): > 200 µM
OCc1ccc(-c2nn(Cc3ccccc3)c3ccccc23)o1 — half-life (metabolic stability; rat, liver microsomes; 1 µM, pH 7.4): 6 min
CSc1ccccc1C(=O)NCCn1cc(C(=O)NCc2cccc(C)n2)c(=O)c2cc3c(cc21)OCO3 — IC50 (CYP2C8; enzyme activity, inhibitor; human, liver microsomes; 20 min, without NADPH, with preincubation): > 100 µM
Cc1ccc(OCC(=O)N[C@@H](Cc2c[nH]c3ccccc23)C(=O)OC(C)C)cc1 — half-life (chemical stability; simulated intestinal fluid): > 300 min
NCc1ccc(-c2nn(Cc3ccncc3)c3ccccc23)o1 — bioavailability (male CD-1 mouse, plasma; oral, 10 mg/kg): 15%
